Assay results taken from PMC9026613 (Current Therapeutic Research, Clinical and Experimental, 2022).
Like-named read-outs stand apart in the source and are kept apart here.

Experiments:
[1] = system: 8 different human cardiac ion channels (including human ether-a-go-go related gene [hERG]); details: 8 channels including hERG; nonclinical studies, ref not given; cited from earlier work
[2] = system: healthy volunteers; test: Concentration-QTc analysis, linear mixed-effects model; assay type: in vivo, human; details: not significant at the 0.1 level
[3] = system: healthy volunteers; assay type: in vivo, human
Outline: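 Single IV (0.03–1.5 mg) or SC (0.6 mg) dose, or IV placebo. Safety was monitored throughout the study by AE recording, vital signs, clinical laboratory tests, physical examination, 12-lead ECG and injection-site reaction checks. TEAEs were tallied per participant by treatment.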

[4] = system: healthy volunteers; test: Antidasiglucagon antibody assessment; parameters: species or system human; details: in vivo
[5] = system: plasma glucose; test: Plasma glucose response; assay type: in vivo, human
[6] = Pharmacokinetics of dasiglucagon in plasma after IV or SC dosing, Phase I trial; assay type: in vivo, human
Outline: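 Single IV doses of 0.03, 0.1, 0.3, 0.6 or 1.5 mg from a 4 mg/mL solution diluted with vehicle, after a fast of ≥8 h. One cohort got 0.6 mg SC into the abdomen by prefilled syringe. Plasma sampled over 4 h (IV) or 5 h (SC). Dose proportionality by log–log power-model regression (90% CI of slope). Absolute bioavailability from a linear model of AUC, SC versus IV 0.6 mg.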

[7] = system: healthy volunteers; assay type: in vivo, human; remark: listed apart in the source
[8] = system: plasma glucose; details: following insulin-induced hypoglycemia; cited from earlier work
[9] = system: dogs; details: cardiovascular telemetry; nonclinical studies, ref not given; cited from earlier work
[10] = cited from earlier work
[11] = system: healthy volunteers; test: Concentration-QTc analysis, Emax model; assay type: in vivo, human; details: for ΔΔQTcF estimate at geometric mean Cmax: Emax model prediction, mean (90% CI)
Outline: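 Placebo-adjusted ΔQTcF for each subject and time point = individual ΔQTcF minus the estimated time effect at that point. ΔΔQTcF predicted at the geometric mean peak concentration per dose.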

[12] = 0.6 mg single subcutaneous dose, other clinical trials; ref not given; cited from earlier work
[13] = system: healthy volunteers; test: Cardiac repolarization: by-time point analysis of QTcF; assay type: in vivo, human; details: least squares mean
Outline: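 Single IV dose of test compound or placebo. Continuous Holter 12-lead ECG with supine rest ≥15 min. Extractions at 45, 30 and 15 min predose and at 5–240 min and 24 h postdose, up to 10 nonoverlapping 10-s replicates per point. Lead II was primary. QTcF=QT/RR^1/3. Analysed in a linear mixed-effects model on ΔQTcF (fixed: time, treatment, interaction; baseline covariate), placebo pooled.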

## CC(C)C[C@H](NC(=O)[C@H](Cc1c[nH]c2ccccc12)NC(=O)[C@H](CCCCN)NC(=O)[C@@H](NC(=O)[C@H](Cc1ccccc1)NC(=O)[C@H](CCC(=O)O)NC(=O)[C@H](CCC(=O)O)NC(=O)[C@H](C)NC(=O)[C@H](CCCNC(=N)N)NC(=O)[C@H](C)NC(=O)C(C)(C)NC(=O)[C@H](CC(=O)O)NC(=O)[C@H](CC(C)C)NC(=O)[C@H](Cc1ccc(O)cc1)NC(=O)[C@H](CCCCN)NC(=O)[C@H](CO)NC(=O)[C@H](Cc1ccc(O)cc1)NC(=O)[C@H](CC(=O)O)NC(=O)[C@H](CO)NC(=O)[C@@H](NC(=O)[C@H](Cc1ccccc1)NC(=O)[C@@H](NC(=O)CNC(=O)[C@H](CCC(N)=O)NC(=O)[C@H](CO)NC(=O)[C@@H](N)Cc1c[nH]cn1)[C@@H](C)O)[C@@H](C)O)C(C)C)C(=O)N[C@@H](CCC(=O)O)C(=O)N[C@@H](CO)C(=O)N[C@H](C(=O)O)[C@@H](C)O [dasiglucagon]
[1]
  effect on human cardiac ion channels in vitro: no effect
[2]
  treatment effect-specific intercept: 0.8 ms
[3]; 0.6 mg SC cohort
  participants who experienced nausea: 4 out of 6
  participants who vomited: 3 out of 6
[3]; SC and IV dasiglucagon cohorts
  dizziness: 2 participants
  extravasation: 2 participants
  headache: 2 participants
  nausea: 9 participants
  vomiting: 4 participants
[3]; all cohorts
  ECG-related TEAEs or TEAEs in the system organ class cardiac disorders: no ECG-related TEAEs
[3]; all dasiglucagon cohorts, 14 out of 42
  participants reporting treatment-emergent AEs (TEAEs): 33.3%
[3]; in vivo
  effect on vital signs or safety laboratory parameters: No effect
[3]; spontaneous pain (0.1 mg IV), hematoma (0.6 mg SC), both mild
  injection site reactions: Two injection site reactions
[4]
  cross-reactivity of antibodies to endogenous glucagon: no cross-reactivity
[5]; IV 0.03 mg
  Median time to Cmax, glucose: 17.5 min
[5]; IV 0.03 mg, healthy volunteers
  mean maximum glucose concentration (Cmax, glucose): 135 mg/dL
[5]; IV 1.5 mg
  Median time to Cmax, glucose: 42.5 min
[5]; IV 1.5 mg, healthy volunteers
  mean maximum glucose concentration (Cmax, glucose): 160 mg/dL
[5]; SC 0.6 mg, healthy volunteers
  plasma glucose level after subcutaneous dosing: 172 mg/dL
[6]; IV dose cohorts 0.03 to 1.5 mg, power model
  dose proportionality of AUC and Cmax: dose-proportional
[6]; human, plasma, iv
  half-life: ~18 min
[6]; human, plasma, iv, 0.03 mg
  Cmax: 0.568 nM
[6]; human, plasma, iv, 0.1 mg
  Cmax: 2.39 nM
[6]; human, plasma, iv, 0.3 mg
  Cmax: 6.46 nM
[6]; human, plasma, iv, 0.6 mg
  AUC(0-inf): 4.63 nM·h
  Cmax: 10.2 nM
[6]; human, plasma, iv, 1.5 mg
  Cmax: 57.9 nM
[6]; human, plasma, sc, 0.6 mg
  AUC(0-inf): 2.36 nM·h
  AUC(0-t): 2.36 nM·h
  Cmax: 1.53 nM
  bioavailability: ~51%
  half-life: ~30 min
[7]; IV 0.03 mg, 5 minutes postdose (lowest value)
  Mean ΔΔHR: –7.0 bpm
[7]; IV 0.6 mg, 24 hours postdose (highest value)
  Mean ΔΔHR: 7.5 bpm
[7]; IV 0.03 to 1.5 mg
  effect on PR interval: did not have a clinically relevant effect
  effect on QRS duration: did not have a clinically relevant effect
[7]; all studied IV doses 0.03 to 1.5 mg
  mean placebo-corrected change from baseline in heart rate (ΔΔHR): < 10 bpm
[8]
  Median time to plasma glucose recovery vs reconstituted lyophilized glucagon: comparable
[9]
  potential for QTc prolongation in dogs: no potential for QTc prolongation
[10]
  stability in aqueous solutions: stable in aqueous solutions
[11]; Emax model, all IV data, P = 0.0137
  Emax (maximum estimated effect on ΔΔQTcF): 3.6 ms
[11]; Emax model, not significant at the 0.1 level
  treatment effect–specific intercept: -0.44 ms
[11]; IV 0.03 mg, n = 36 overall
  ΔΔQTcF estimate at geometric mean Cmax: 1.61 ms
[11]; IV 0.1 mg
  ΔΔQTcF estimate at geometric mean Cmax: 2.61 ms
[11]; IV 0.3 mg
  ΔΔQTcF estimate at geometric mean Cmax: 2.93 ms
[11]; IV 0.6 mg
  ΔΔQTcF estimate at geometric mean Cmax: 3.01 ms
[11]; IV 1.5 mg
  ΔΔQTcF estimate at geometric mean Cmax: 3.13 ms
[11]; read-out: amount that produces half the effect of Emax, Emax model, plasma concentration, not significant at the 0.1 level
  EC50: 0.426 nM
[12]
  maximum concentrations observed in any clinical trial: 5000 to 6000 pmol/L
[13]; IV 0.03 mg, 40 minutes postdose
  Mean ΔΔQTcF: -3.4 ms
[13]; IV 0.1 mg, 180 minutes postdose
  Mean ΔΔQTcF: 12.3 ms
